pIC50: −log10 of the molar value.
Legend:
Trypanosoma cruzi [1] = assay: Trypanocidal activity against epimastigote stage of Trypanosoma cruzi assessed as cell viability after 24 hrs by MTT assay
Vero = assay: Cytotoxicity against african green monkey Vero cells by MTT assay; assay type: cell-based; conditions: Chlorocebus sabaeus
Summary of the method: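 Vero cells in RPMI 1640 without phenol red, with compound added from DMSO (final below 0.25% v/v). Read by MTT (5 mg/mL) plus 0.22 mg/mL phenazine methosulfate for 4 h at 37 °C, formazan dissolved in 10% SDS/0.01 M HCl overnight, OD at 570 nm. IC50 from four-parameter nonlinear fit; at least three experiments, triplicate cultures.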

[2] = Antiproliferative activity against human dermal fibroblast cells after 72 hrs; assay type: cell-based
Summary of the method: (§1)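 Cells grown in DMEM with 10% FCS, penicillin/streptomycin and 1 mM glutamine. Seeded at 3 × 10³ cells/well and allowed to attach for 24 h at 37 °C in 5% CO₂. Exposed continuously for 72 h to four serial dilutions (12.5 to 100 µM), in triplicate; final DMSO 0.1%, DMSO-only controls. Read by sulforhodamine B after TCA fixation, with doxorubicin as reference.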

[3] = Antiproliferative activity against human PC3 cells after 72 hrs; assay type: functional, cell-based; conditions: PC-3, 72 h
Summary of the method: as §1

MDA-MB-231 = assay: Antiproliferative activity against human MDA-MB-231 cells after 72 hrs; assay type: functional, cell-based; conditions: MDA-MB-231, 72 h
Summary of the method: as §1

MCF7 [4] = assay: Antiproliferative activity against human MCF7 cells after 72 hrs; assay type: functional, cell-based; conditions: MCF7, 72 h
Summary of the method: as §1

MCF7 [5] = assay: Selectivity index, ratio of IC50 for human dermal fibroblast cells to IC50 for human MCF7 cells; assay type: functional
Summary of the method: (§2)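 Selectivity index calculated as IC50 in non-tumoral dermal human fibroblasts divided by IC50 in the cancer line. Both IC50s come from a 72 h sulforhodamine B growth assay with four dilutions (12.5–100 µM) in triplicate.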

Fibroblast [6] = assay: Selectivity index, ratio of IC50 for human dermal fibroblast cells to IC50 for human PC3 cells; assay type: functional
Summary of the method: as §2

Trypanosoma cruzi [7] = assay: Trypanocidal activity against trypomastigote form of Trypanosoma cruzi infected in african green monkey Vero cells assessed as cell viability after 5 to 7 days by MTT assay; assay type: functional
[8] = Selectivity index, ratio of CC50 for african green monkey Vero cells to IC50 for epimastigote stage of Trypanosoma cruzi; assay type: functional
Summary of the method: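 Selectivity index taken as Vero IC50 divided by epimastigote IC50. Both values are from MTT viability assays, with Vero cells read at 37 °C and epimastigotes at 28 °C.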

Fibroblast [9] = assay: Selectivity index, ratio of IC50 for human dermal fibroblast cells to IC50 for human MDA-MB-231 cells; assay type: functional
Summary of the method: as §2

SMILES	pIC50 (Trypanosoma cruzi [1])	pIC50 (Vero)	pIC50 [2]	pIC50 [3]	pIC50 (MDA-MB-231)	pIC50 (MCF7 [4])	Selectivity Index (MCF7 [5])	Selectivity Index (Fibroblast [6])	inhibition (INH) (Trypanosoma cruzi [7]) [%]	Selectivity Index [8]	Selectivity Index (Fibroblast [9])
O=C1C=C(Nc2ccc(O)cc2)C(=O)c2ccccc21	< 4.60	< 4.60	–	–	–	–	–	–	–	–	–
COc1ccc(NC2=CC(=O)c3ccccc3C2=O)cc1	< 4.60	< 4.60	4.18	4.45	< 4.00	< 4.00	–	–	–	–	–
COc1ccc(OC)c(NC2=CC(=O)c3ccccc3C2=O)c1	4.63	< 4.30	< 4.00	5.99	4.06	6.68	>480	>97	–	–	–
COc1ccc(OC)c(NC2=C(Cl)C(=O)c3ccccc3C2=O)c1	< 4.00	< 4.00	–	–	–	–	–	–	–	–	–
O=C1C=C(Nc2ccc3ccccc3c2)C(=O)c2ccccc21	5.04	5.16	–	–	–	–	–	–	86.02	0.77	–
O=C1C(O)=C(c2ccccc2[N+](=O)[O-])C(=O)c2ccccc21	< 4.00	< 4.00	–	–	–	–	–	–	–	–	–
COc1ccccc1NC1=CC(=O)c2ccccc2C1=O	5.46	< 4.60	< 4.00	< 4.00	< 4.00	< 4.00	–	–	18.78	–	–
COc1cccc(NC2=CC(=O)c3ccccc3C2=O)c1	< 4.60	< 4.60	< 4.00	< 4.00	< 4.00	< 4.00	–	–	–	–	–
COc1ccc(NC2=CC(=O)c3ccccc3C2=O)cc1OC	4.60	< 4.60	< 4.00	4.98	4.99	4.65	–	–	–	–	–
COc1ccc(NC2=CC(=O)c3ccccc3C2=O)c(OC)c1	< 4.60	< 4.60	< 4.00	4.22	< 4.00	< 4.00	–	–	–	–	–
CCCCCCOc1ccc(NC2=CC(=O)c3ccccc3C2=O)cc1	5.76	4.57	< 4.00	4.55	< 4.00	< 4.00	–	–	69.63	16	–
Cc1ccc(NC2=CC(=O)c3ccccc3C2=O)c(C)c1	< 4.60	< 4.60	–	–	–	–	–	–	–	–	–
CCCCCCOc1ccc(NC2=C(Cl)C(=O)c3ccccc3C2=O)cc1	5.22	3.71	< 4.00	< 4.00	< 4.00	< 4.00	–	–	46.3	32	–
O=C1C=C(Nc2cccc3ccccc23)C(=O)c2ccccc21	4.80	< 4.60	–	–	–	–	–	–	59.67	–	–
COc1cccc2c3c([nH]c12)C(=O)c1ccccc1C3=O	4.68	4.66	< 4.00	< 4.00	< 4.00	< 4.00	–	–	12.21	0.95	–
COc1ccc2c3c([nH]c2c1)C(=O)c1ccccc1C3=O	< 4.60	< 4.60	–	–	–	–	–	–	–	–	–

SMILES	pIC50 (Trypanosoma cruzi [1])	pIC50 (Vero)	pIC50 [2]	pIC50 [3]	pIC50 (MDA-MB-231)	pIC50 (MCF7 [4])	Selectivity Index (MCF7 [5])	Selectivity Index (Fibroblast [6])	inhibition (INH) (Trypanosoma cruzi [7]) [%]	Selectivity Index [8]	Selectivity Index (Fibroblast [9])
COc1ccc2[nH]c3c(c2c1)C(=O)c1ccccc1C3=O	< 4.30	< 4.30	< 4.00	< 4.00	< 4.00	< 4.00	–	–	–	–	–
COc1ccc(OC)c2c3c([nH]c12)C(=O)c1ccccc1C3=O	< 4.00	< 4.00	–	–	–	–	–	–	–	–	–
CCCCCCOc1ccc2[nH]c3c(c2c1)C(=O)c1ccccc1C3=O	< 4.00	< 4.00	–	–	–	–	–	–	–	–	–
COc1cc2c(cc1OC)C(=O)c1c([nH]c3cc(OC)c(OC)cc13)C2=O	< 4.00	< 4.00	–	–	–	–	–	–	–	–	–
COc1ccc2c(c1)c1c(n2C)C(=O)c2ccccc2C1=O	< 4.60	< 4.60	< 4.00	< 4.00	< 4.00	< 4.00	–	–	–	–	–
COc1cc2c3c(n(C)c2cc1OC)C(=O)c1ccccc1C3=O	< 4.00	< 4.00	< 4.00	< 4.00	< 4.00	< 4.00	–	–	–	–	–
COc1ccc(OC)c(NC2=CC(=O)c3ncccc3C2=O)c1	5.61	4.81	4.65	6.28	5.06	6.92	188	42	32.62	6.3	–
O=C1C(Cl)=C(Nc2cccnc2)C(=O)c2ccccc21	< 4.00	< 4.00	–	–	–	–	–	–	–	–	–
Cc1cnc2c(c1)C(=O)C=C(Nc1ccccc1)C2=O	5.24	4.79	–	–	–	–	–	–	58.2	2.7	–
COc1ccc(OC)c(NC2=CC(=O)C3=C(OC(C)(C)C3)C2=O)c1	4.91	4.81	–	–	–	–	–	–	7.5	1.3	–
Cn1ncc2c1C(=O)C1=C(CC(C)(C)O1)C2=O	5.60	4.87	–	–	–	–	–	–	38.57	5.3	–
COc1cc2c(cc1OC)C(=O)C(c1cc(OC)c(OC)cc1[N+](=O)[O-])=C(O)C2=O	< 4.00	< 4.00	–	–	–	–	–	–	–	–	–
O=C1C=C(Nc2ccccc2)C(=O)c2ccccc21	< 4.60	< 5.00	–	–	–	–	–	–	–	–	–
O=C1c2ccccc2C(=O)c2c1[nH]c1ccccc21 [BENZOCARBAZOLEDIONE]	< 5.00	< 5.00	–	–	–	–	–	–	–	–	–
COc1cccc2c1C(=O)c1c(O)c3c(c(O)c1C2=O)C[C@@](O)(C(=O)CO)C[C@@H]3O[C@H]1C[C@H](N)[C@H](O)[C@H](C)O1 [DOXORUBICIN]	–	–	5.10	6.27	6.51	6.49	25	15	–	–	25
CC1CS(=O)(=O)CCN1/N=C/c1ccc([N+](=O)[O-])o1 (stereo not given) [NIFURTIMOX]	4.68	3.39	–	–	–	–	–	–	42.62	20	–

From ChEMBL document CHEMBL3351423, “2-Phenylaminonaphthoquinones and related compounds: synthesis, trypanocidal and cytotoxic activities” (Bioorg Med Chem, 2014)
